# Experiments:
# Streptococcus pneumoniae = experiment: Antimicrobial activity against Streptococcus pneumoniae MTCC 1936 by broth microdilution method; assay type: functional
# Bacillus subtilis = experiment: Antimicrobial activity against Bacillus subtilis MTCC 441 by broth microdilution method; assay type: functional
# Method in brief: (§1)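 Broth microdilution following NCCLS. Compounds were diluted in 2% DMSO in water. Fungi were grown in Sabouraud dextrose broth. Inoculum was set to 10⁸ CFU mL⁻¹ by turbidity. A primary serial-dilution screen was followed by a secondary set of lower dilutions for primary actives. Tubes were incubated at 37 °C, with growth noted at 24 and 48 h. MIC was the highest dilution preventing turbidity after spot subculture.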
# Clostridium tetani = experiment: Antimicrobial activity against Clostridium tetani MTCC 449 by broth microdilution method; assay type: functional
# Escherichia coli = experiment: Antimicrobial activity against Escherichia coli MTCC 443 by broth microdilution method; assay type: functional; method in brief: as §1
# Salmonella typhi = experiment: Antimicrobial activity against Salmonella typhi MTCC 98 by broth microdilution method; assay type: functional, Salmonella enterica subsp. enterica serovar Typhi; settings: Salmonella enterica
# Vibrio cholerae = experiment: Antimicrobial activity against Vibrio cholerae MTCC 3906 by broth microdilution method; assay type: functional
# Candida albicans = experiment: Antimicrobial activity against Candida albicans MTCC 227 by broth microdilution method; assay type: functional; method in brief: as §1
# Aspergillus fumigatus = experiment: Antimicrobial activity against Aspergillus fumigatus MTCC 3008 by broth microdilution method; assay type: functional; method in brief: as §1
# [1] = tested on: Mycobacterium tuberculosis; experiment: Antitubercular activity against Mycobacterium tuberculosis H37Rv at 250 ug/ml; assay type: functional
# [2] = tested on: Mycobacterium tuberculosis; experiment: Antitubercular activity against Mycobacterium tuberculosis H37Rv; assay type: functional
# Method in brief: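 M. tuberculosis H37Rv was grown on Lowenstein–Jensen medium with compound at a single concentration of 250, and compared against control tubes of medium alone with the organism. Results are given as % inhibition, and the concentration giving complete inhibition of colonies was taken as the active concentration.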
# [3] = Antioxidant activity assessed as ferric ion reducing activity using fe3+-TPTZ at 200 mg/ml measured as ascorbic acid per 100 g sample by FRAP assay; assay type: physicochemical
# Method in brief: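 FRAP assay, modified Benzie–Strain. Reagent combined TPTZ in 40 mM HCl, aqueous FeCl₃·6H₂O and acetate buffer at pH 3.6. Sample solution was mixed with 3 mL reagent and incubated 25 min at 37 °C. Fe(II)–TPTZ absorbance was read at 593 nm against an ascorbic acid standard. Results are given as ascorbic equivalents, mmol/100 g compound.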
smiles,measurement,setting,value
Cc1nn(-c2ccccc2)c(-n2ccnc2)c1C=O,MIC,Streptococcus pneumoniae,500 µg/mL
same,MIC,Bacillus subtilis,250 µg/mL
same,MIC,Clostridium tetani,250 µg/mL
same,MIC,Escherichia coli,100 µg/mL
same,MIC,Salmonella typhi,125 µg/mL
same,MIC,Vibrio cholerae,250 µg/mL
same,MIC,Candida albicans,> 1000 µg/mL
same,MIC,Aspergillus fumigatus,> 1000 µg/mL
same,inhibition at 250 µg/mL,[1],91%
same,MIC,[2],100 µg/mL
same,Activity,[3],242.88 mmol
Cc1cn(-c2c(C=O)c(C)nn2-c2ccccc2)cn1,MIC,Streptococcus pneumoniae,500 µg/mL
same,MIC,Bacillus subtilis,100 µg/mL
same,MIC,Clostridium tetani,150 µg/mL
same,MIC,Escherichia coli,250 µg/mL
same,MIC,Salmonella typhi,200 µg/mL
same,MIC,Vibrio cholerae,250 µg/mL
same,MIC,Candida albicans,250 µg/mL
same,MIC,Aspergillus fumigatus,500 µg/mL
same,inhibition at 250 µg/mL,[1],65%
same,Activity,[3],213.24 mmol
Cc1nn(-c2ccccc2)c(-n2ccnc2)c1-c1cc(-c2ccccc2)nc(N)c1C#N,MIC,Streptococcus pneumoniae,250 µg/mL
same,MIC,Bacillus subtilis,200 µg/mL
same,MIC,Clostridium tetani,250 µg/mL
same,MIC,Escherichia coli,250 µg/mL
same,MIC,Salmonella typhi,200 µg/mL
same,MIC,Vibrio cholerae,250 µg/mL
same,MIC,Candida albicans,1000 µg/mL
same,MIC,Aspergillus fumigatus,1000 µg/mL
same,inhibition at 250 µg/mL,[1],25%
same,Activity,[3],427.08 mmol
Cc1cn(-c2c(-c3cc(-c4ccccc4)nc(N)c3C#N)c(C)nn2-c2ccccc2)cn1,MIC,Streptococcus pneumoniae,500 µg/mL
same,MIC,Bacillus subtilis,100 µg/mL
same,MIC,Clostridium tetani,500 µg/mL
same,MIC,Escherichia coli,200 µg/mL
same,MIC,Salmonella typhi,250 µg/mL
same,MIC,Vibrio cholerae,200 µg/mL
same,MIC,Candida albicans,> 1000 µg/mL
same,MIC,Aspergillus fumigatus,> 1000 µg/mL
same,inhibition at 250 µg/mL,[1],84%
same,Activity,[3],401.81 mmol
Cc1nn(-c2ccccc2)c(-n2ccnc2)c1-c1cc(-c2ccc(-c3ccccc3)cc2)nc(N)c1C#N,MIC,Streptococcus pneumoniae,500 µg/mL
same,MIC,Bacillus subtilis,500 µg/mL
same,MIC,Clostridium tetani,250 µg/mL
same,MIC,Escherichia coli,100 µg/mL
same,MIC,Salmonella typhi,125 µg/mL
same,MIC,Vibrio cholerae,500 µg/mL
same,MIC,Candida albicans,500 µg/mL
same,MIC,Aspergillus fumigatus,500 µg/mL
same,inhibition at 250 µg/mL,[1],45%
same,Activity,[3],497.1 mmol
Cc1cn(-c2c(-c3cc(-c4ccc(-c5ccccc5)cc4)nc(N)c3C#N)c(C)nn2-c2ccccc2)cn1,MIC,Streptococcus pneumoniae,125 µg/mL
same,MIC,Bacillus subtilis,250 µg/mL
same,MIC,Clostridium tetani,250 µg/mL
same,MIC,Escherichia coli,250 µg/mL
same,MIC,Salmonella typhi,200 µg/mL
same,MIC,Vibrio cholerae,100 µg/mL
same,MIC,Candida albicans,500 µg/mL
same,MIC,Aspergillus fumigatus,500 µg/mL
same,inhibition at 250 µg/mL,[1],23%
same,Activity,[3],495.9 mmol
Cc1nn(-c2ccccc2)c(-n2ccnc2)c1-c1cc(-c2ccc(Cl)cc2)nc(N)c1C#N,MIC,Streptococcus pneumoniae,100 µg/mL
same,MIC,Bacillus subtilis,500 µg/mL
same,MIC,Clostridium tetani,500 µg/mL
same,MIC,Escherichia coli,62.5 µg/mL
same,MIC,Salmonella typhi,200 µg/mL
same,MIC,Vibrio cholerae,500 µg/mL
same,MIC,Candida albicans,1000 µg/mL
same,MIC,Aspergillus fumigatus,500 µg/mL
same,inhibition at 250 µg/mL,[1],16%
same,Activity,[3],490.33 mmol
Cc1cn(-c2c(-c3cc(-c4ccc(Cl)cc4)nc(N)c3C#N)c(C)nn2-c2ccccc2)cn1,MIC,Streptococcus pneumoniae,200 µg/mL
same,MIC,Bacillus subtilis,500 µg/mL
same,MIC,Clostridium tetani,500 µg/mL
same,MIC,Escherichia coli,200 µg/mL
same,MIC,Salmonella typhi,250 µg/mL
same,MIC,Vibrio cholerae,250 µg/mL
same,MIC,Candida albicans,1000 µg/mL
same,MIC,Aspergillus fumigatus,500 µg/mL
same,inhibition at 250 µg/mL,[1],22%
same,Activity,[3],404.8 mmol
Cc1nn(-c2ccccc2)c(-n2ccnc2)c1-c1cc(-c2ccc(Br)cc2)nc(N)c1C#N,MIC,Streptococcus pneumoniae,200 µg/mL
same,MIC,Bacillus subtilis,200 µg/mL
same,MIC,Clostridium tetani,200 µg/mL
same,MIC,Escherichia coli,100 µg/mL
same,MIC,Salmonella typhi,200 µg/mL
same,MIC,Vibrio cholerae,200 µg/mL
same,MIC,Candida albicans,500 µg/mL
same,MIC,Aspergillus fumigatus,500 µg/mL
same,inhibition at 250 µg/mL,[1],37%
same,Activity,[3],67.63 mmol
Cc1cn(-c2c(-c3cc(-c4ccc(Br)cc4)nc(N)c3C#N)c(C)nn2-c2ccccc2)cn1,MIC,Streptococcus pneumoniae,250 µg/mL
same,MIC,Bacillus subtilis,62.5 µg/mL
same,MIC,Clostridium tetani,100 µg/mL
same,MIC,Escherichia coli,500 µg/mL
same,MIC,Salmonella typhi,500 µg/mL
same,MIC,Vibrio cholerae,250 µg/mL
same,MIC,Candida albicans,1000 µg/mL
same,MIC,Aspergillus fumigatus,> 1000 µg/mL
same,inhibition at 250 µg/mL,[1],84%
same,Activity,[3],70.61 mmol
Cc1nn(-c2ccccc2)c(-n2ccnc2)c1-c1cc(-c2ccc(F)cc2)nc(N)c1C#N,MIC,Streptococcus pneumoniae,200 µg/mL
same,MIC,Bacillus subtilis,200 µg/mL
same,MIC,Clostridium tetani,500 µg/mL
same,MIC,Escherichia coli,500 µg/mL
same,MIC,Salmonella typhi,500 µg/mL
same,MIC,Vibrio cholerae,200 µg/mL
same,MIC,Candida albicans,1000 µg/mL
same,MIC,Aspergillus fumigatus,1000 µg/mL
same,inhibition at 250 µg/mL,[1],15%
same,Activity,[3],405.2 mmol
Cc1cn(-c2c(-c3cc(-c4ccc(F)cc4)nc(N)c3C#N)c(C)nn2-c2ccccc2)cn1,MIC,Streptococcus pneumoniae,100 µg/mL
same,MIC,Bacillus subtilis,500 µg/mL
same,MIC,Clostridium tetani,250 µg/mL
same,MIC,Escherichia coli,500 µg/mL
same,MIC,Salmonella typhi,250 µg/mL
same,MIC,Vibrio cholerae,100 µg/mL
same,MIC,Candida albicans,> 1000 µg/mL
same,MIC,Aspergillus fumigatus,1000 µg/mL
same,inhibition at 250 µg/mL,[1],62%
same,Activity,[3],392.66 mmol
